How the values were obtained:
[1] = biological target: T1, Caspase-4 (Homo sapiens, UniProt P49662); test: Inhibitory activity against caspase-4; conditions: read-out: Ki app
T1 sequence (P49662 whole entry): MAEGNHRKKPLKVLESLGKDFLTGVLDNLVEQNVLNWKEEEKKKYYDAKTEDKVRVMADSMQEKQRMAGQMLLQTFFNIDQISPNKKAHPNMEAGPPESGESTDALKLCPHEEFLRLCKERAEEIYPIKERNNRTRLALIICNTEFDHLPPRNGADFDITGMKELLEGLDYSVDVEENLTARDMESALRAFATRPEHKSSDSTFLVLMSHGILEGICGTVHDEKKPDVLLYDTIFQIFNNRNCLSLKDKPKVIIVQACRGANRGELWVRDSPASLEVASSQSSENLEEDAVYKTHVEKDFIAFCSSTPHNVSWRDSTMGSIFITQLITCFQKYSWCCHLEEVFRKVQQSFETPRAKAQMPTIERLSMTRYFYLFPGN
How it was run: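 Recombinant full-length human caspase 4, ~10 units/assay, in potassium acetate pH 5.8 with 1 mM EDTA, 10% sucrose, 0.1% CHAPS and 5 mM β-mercaptoethanol. Substrate 100 μM Ac-LEED-AMC. Read at 360/460 nm, 30 °C, 5% final DMSO. Single-dose screen (typically 5–50 μM), then IC50 curves for actives.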

[2] = biological target: T2, Caspase-6 (Homo sapiens, UniProt P55212); test: Inhibitory activity against Caspase-6; conditions: read-out: Ki app
T2 sequence (P55212 whole entry): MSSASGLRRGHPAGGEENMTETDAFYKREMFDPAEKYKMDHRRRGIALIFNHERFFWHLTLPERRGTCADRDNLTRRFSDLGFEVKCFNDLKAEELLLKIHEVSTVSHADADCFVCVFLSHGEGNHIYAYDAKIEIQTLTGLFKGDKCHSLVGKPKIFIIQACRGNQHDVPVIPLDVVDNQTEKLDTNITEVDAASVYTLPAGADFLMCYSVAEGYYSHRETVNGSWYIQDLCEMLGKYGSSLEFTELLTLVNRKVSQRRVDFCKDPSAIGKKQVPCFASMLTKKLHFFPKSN
How it was run: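 Recombinant full-length human caspase 6 (~10 units/assay) in 50 mM Tris-HCl pH 7.4 with 0.1% CHAPS, 1.5 mM MgCl2, 1 mM EDTA and 5 mM β-mercaptoethanol. Substrate 10 μM Ac-DEVD-AMC. AMC monitored at 360/460 nm, 30 °C, final DMSO 5%. Single-dose screen (typically 5–50 μM), then IC50 determination.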

[3] = biological target: T3, Caspase-3 (Homo sapiens, UniProt P42574); test: Inhibition of recombinant human caspase-3
T3 sequence (P42574 whole entry): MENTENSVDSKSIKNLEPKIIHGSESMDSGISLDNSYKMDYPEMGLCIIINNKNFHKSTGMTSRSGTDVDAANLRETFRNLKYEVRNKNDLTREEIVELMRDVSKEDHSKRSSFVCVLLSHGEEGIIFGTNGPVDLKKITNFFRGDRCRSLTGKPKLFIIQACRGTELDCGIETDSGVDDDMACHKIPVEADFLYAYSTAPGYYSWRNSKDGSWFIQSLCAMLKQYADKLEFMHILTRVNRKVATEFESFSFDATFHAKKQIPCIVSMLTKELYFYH

[4] = biological target: T4, Caspase-9 (Homo sapiens, UniProt P55211); test: Inhibitory activity against Caspase-9; conditions: read-out: Ki app
T4 sequence (P55211 whole entry): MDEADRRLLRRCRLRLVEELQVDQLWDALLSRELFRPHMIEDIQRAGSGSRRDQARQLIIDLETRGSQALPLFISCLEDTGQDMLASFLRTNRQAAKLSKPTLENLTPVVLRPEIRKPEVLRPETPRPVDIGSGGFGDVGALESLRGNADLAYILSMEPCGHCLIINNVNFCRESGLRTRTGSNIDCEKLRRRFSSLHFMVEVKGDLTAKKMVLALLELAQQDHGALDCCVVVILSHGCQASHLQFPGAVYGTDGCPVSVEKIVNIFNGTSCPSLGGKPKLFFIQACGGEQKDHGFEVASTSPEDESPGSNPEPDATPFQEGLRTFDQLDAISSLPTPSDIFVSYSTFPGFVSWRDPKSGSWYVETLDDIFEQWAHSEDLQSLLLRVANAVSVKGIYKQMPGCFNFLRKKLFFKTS

[5] = test system: C20/A4; test: In vitro inhibition of Chondrocyte cell line C20/A4 apoptosis at 25 uM of compound; type: functional, Homo sapiens
How it was run: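 Immortalized human chondrocyte line C20/A4 seeded at 20 000 cells/well overnight, then exposed 24 h to 4 μg/mL camptothecin with or without compound. Floating and adherent cells combined and lysed 30 min at 4 °C, then clarified at 14000g. Mono- and oligonucleosome DNA fragments measured by cell death ELISA; result expressed as % inhibition of apoptosis.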

[6] = biological target: T3, Caspase-3; test: Inhibitory activity against caspase-3; conditions: read-out: Ki app
How it was run: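 Recombinant full-length human caspase 3 or 7, ~10 units/assay (1 unit = 1 pmol AMC/min). Substrate 10 μM Ac-DEVD-AMC. AMC fluorescence at 360/460 nm, 30 °C, with 5% final DMSO. Single-dose screen (typically 5–50 μM), then IC50 curves; repeated IC50s had CVs typically <30%.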

[7] = biological target: T5, Caspase-2 (Homo sapiens, UniProt P42575); test: Inhibitory activity against caspase-2; conditions: read-out: Ki app
T5 sequence (P42575 whole entry): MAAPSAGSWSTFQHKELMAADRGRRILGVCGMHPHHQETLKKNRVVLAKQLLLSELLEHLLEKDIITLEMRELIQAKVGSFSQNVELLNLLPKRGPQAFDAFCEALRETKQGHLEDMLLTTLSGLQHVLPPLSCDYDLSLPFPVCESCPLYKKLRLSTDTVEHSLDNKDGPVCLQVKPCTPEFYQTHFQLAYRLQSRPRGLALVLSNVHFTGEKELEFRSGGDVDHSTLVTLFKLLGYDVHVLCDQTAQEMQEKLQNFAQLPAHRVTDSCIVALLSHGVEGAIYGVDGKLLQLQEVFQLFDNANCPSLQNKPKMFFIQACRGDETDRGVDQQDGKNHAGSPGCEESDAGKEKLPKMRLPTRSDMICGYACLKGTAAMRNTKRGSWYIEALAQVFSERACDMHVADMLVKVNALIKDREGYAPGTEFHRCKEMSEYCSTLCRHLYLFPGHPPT
How it was run: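 Recombinant full-length human caspase 2 (~10 units/assay) in 50 mM sodium acetate pH 6.2 with 10% glycerol, 0.25 mM EDTA and 5 mM β-mercaptoethanol. Substrate 25 μM Ac-VDVAD-AMC. Fluorescence at 360/460 nm, 30 °C, final DMSO 5%. Compounds screened at a single dose (typically 5–50 μM), then full IC50 curves where activity was seen.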

[8] = test system: Jurkat (Homo sapiens); test: In vitro inhibition of Jurkat cell apoptosis at 10 uM of compound

Compound	Ki [1] [µM]	Ki [2] [µM]	IC50 [3] [µM]	Ki [4] [µM]	Inhibition [5] [%]	Ki [6] [µM]	Ki [7] [µM]	Inhibition [8] [%]
O=C1Nc2ccc(S(=O)(=O)N3CCC[C@H]3COc3ccccc3)cc2C1=O	33	29	0.044	1.2	83	0.015	4.9	51
CN(CC1CCCN1S(=O)(=O)c1ccc2c(c1)C(=O)C(=O)N2)c1ccccc1 (configuration not stated)	> 50	57	5.5	> 50		12	11	
O=C1C(=O)N(Cc2ccccc2)c2ccc(S(=O)(=O)N3CCC[C@H]3COc3ccccc3)cc21	> 5	> 5	0.0025	0.12	84	0.0012	4	27
COC[C@@H]1CCCN1S(=O)(=O)c1ccc2c(c1)C(=O)C(=O)N2	> 25	> 25	0.12	1.1		0.06	> 25	22
O=C1Nc2ccc(S(=O)(=O)N3CCC[C@H]3CNc3ccccc3)cc2C1=O	30	7.5	0.031	0.85	96	0.019	6.5	8

Source: ChEMBL document CHEMBL1134769, “Potent and selective nonpeptide inhibitors of caspases 3 and 7” (J Med Chem, 2001)
